Results taken from PubChem BioAssay AID488910 (Broad Institute, 2010).
The whole screen tested about 20,000 compounds, of which about 25 (0.1%) were called active. This excerpt belongs to a sample that is enriched for actives. Unmarked numbers belong to inactive results.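 Rule for the calls: active = mean replicate protection from cytokine-induced ATP loss at least 50% and at least 75% of replicates each reaching 50%; inconclusive = meets only one of the two criteria, mean or replicate share; inactive = fails both the mean and replicate share criteria.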

experiment: protection of INS-1E cells from cytokine death, primary screen, ATP luminescence, single point (AID 488910); conditions: INS-1E cytokine-induced death, 48 h, at 10 µM, active compounds read high, normalised: neutral wells 0, positive control 100
In short: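 Test system: INS-1E rat cells | Quantity: 8000 cells per well | Medium: Phenol-red-free RPMI with 5% fetal bovine serum | Reagent: Cytokine cocktail of IFN-γ, TNF-α and IL-1β | Doses: One compound concentration, pin transfer | Timing: 48 h co-treatment, 10 min post-lysis read | Technique: Luminescent ATP assay (CellTiter-Glo)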

SMILES	protection from cytokine-induced ATP loss
Cc1ccc(S(=O)(=O)N(C)C[C@@H]2Oc3ccc(NC(=O)c4ccncc4)cc3CC(=O)N([C@H](C)CO)C[C@H]2C)cc1	-0.881%
COc1ccc(NC(=O)N(C)C[C@H]2Oc3ccc(NC(=O)NC(C)C)cc3CC(=O)N([C@H](C)CO)C[C@H]2C)cc1	14%
Cc1ccc(S(=O)(=O)Nc2ccc3c(c2)CC(=O)N([C@H](C)CO)C[C@@H](C)[C@H](CN(C)Cc2ccc(C(F)(F)F)cc2)O3)cc1	4.83%
C[C@H](CO)N1C[C@H](C)[C@H](CN(C)Cc2ccccc2)Oc2ccc(NC(=O)Cc3ccccc3)cc2C1=O	0.0546%
Cc1ccc(S(=O)(=O)Nc2ccc3c(c2)C(=O)N([C@H](C)CO)C[C@H](C)[C@@H](CN(C)C(=O)NC(C)C)OCCCC[C@@H](C)O3)cc1	12.2%
O=C(O)CCCCCC(=O)N/N=C/c1ccco1	17.1%
C[C@@H]1CN([C@H](C)CO)C(=O)c2cccc(NC(=O)CCCCCC(=O)Nc3ccccc3N)c2O[C@H]1CN(C)CC1CCCCC1	4.11%
Cc1noc(C)c1NC(=O)Nc1ccc2c(c1)C(=O)N([C@@H](C)CO)C[C@@H](C)[C@@H](CN(C)CC1CCCCC1)O2	3.33%
C[C@H](CO)N1C[C@H](C)[C@H](CN(C)Cc2ccc3c(c2)OCO3)Oc2c(NC(=O)NC3CCCCC3)cccc2C1=O	-16.1%
Cc1cccc(CN(C)C[C@H]2OCc3cn(nn3)CCCC(=O)N([C@@H](C)CO)C[C@H]2C)c1	-2.7%
C[C@@H]1CCCCO[C@H](CN(C)S(=O)(=O)c2ccccc2)[C@@H](C)CN([C@H](C)CO)C(=O)c2cc(NC(=O)Nc3ccc(F)cc3)ccc2O1	-6.46%
CC(C)NC(=O)Nc1ccc2c(c1)CC(=O)N([C@H](C)CO)C[C@@H](C)[C@@H](CN(C)C(=O)Nc1ccc3c(c1)OCO3)O2	9.22%
C[C@@H]1CN([C@H](C)CO)C(=O)Cc2cc(NC(=O)Cn3cnnn3)ccc2O[C@H]1CN(C)Cc1ccc(Cl)c(Cl)c1	4.05%
COc1ccc(NC(=O)N(C)C[C@@H]2Oc3ccc(NC(=O)Cn4cnnn4)cc3C(=O)N([C@H](C)CO)C[C@@H]2C)cc1	6.28%
CNC[C@H]1OCCCC[C@@H](C)Oc2ccc(NC(=O)Cc3ccccc3)cc2C(=O)N([C@H](C)CO)C[C@@H]1C	-7.6%
C[C@@H]1CN([C@@H](C)CO)C(=O)Cc2cc(NS(=O)(=O)c3cccs3)ccc2O[C@@H]1CN(C)C(=O)Nc1ccc(C(F)(F)F)cc1	-9.39%
CC(C)NC(=O)Nc1ccc2c(c1)C(=O)N([C@H](C)CO)C[C@H](C)[C@@H](CN(C)S(C)(=O)=O)OCCCC[C@@H](C)O2	1.03%
Cc1ccc(S(=O)(=O)N(C)C[C@H]2Oc3ccc(NS(=O)(=O)c4ccccc4)cc3CC(=O)N([C@@H](C)CO)C[C@H]2C)cc1	-6.07%
Cc1noc(C)c1NC(=O)Nc1ccc2c(c1)CC(=O)N([C@H](C)CO)C[C@@H](C)[C@@H](CN(C)Cc1ccc(C(F)(F)F)cc1)O2	10.5%

SMILES	protection from cytokine-induced ATP loss
COC(=O)CCCCCCC(=O)N/N=C/c1c(Cl)cc(OC)c(OC)c1Cl	2.23%
C[C@H](CO)N1C[C@H](C)[C@H](CN(C)C(=O)Nc2ccc(C(F)(F)F)cc2)Oc2ccc(NS(=O)(=O)c3cn(C)cn3)cc2CC1=O	19%
Cc1noc(C)c1NC(=O)Nc1ccc2c(c1)C(=O)N([C@H](C)CO)C[C@@H](C)[C@H](CN(C)Cc1ccncc1)O2	3.35%
C[C@H]1CN([C@@H](C)CO)C(=O)Cc2cc(NC(=O)Nc3cccc4ccccc34)ccc2O[C@@H]1CN(C)S(=O)(=O)c1cn(C)cn1	4.42%
C[C@H]1CN([C@@H](C)CO)C(=O)c2cc(NC(=O)C3CCCCC3)ccc2O[C@H]1CN(C)S(=O)(=O)c1cn(C)cn1	2.64%
Cc1ccc(S(=O)(=O)Nc2ccc3c(c2)C(=O)N([C@@H](C)CO)C[C@@H](C)[C@H](CN(C)Cc2ccc(C(=O)O)cc2)O3)cc1	3.07%
C[C@@H]1CN([C@H](C)CO)C(=O)c2cccc(NS(=O)(=O)c3ccc(F)cc3)c2O[C@@H]1CN(C)C(=O)Nc1ccc(C(F)(F)F)cc1	-38%
C[C@H](CO)N1C[C@H](C)[C@H](CN(C)Cc2ccncc2)Oc2ccc(NS(=O)(=O)c3cn(C)cn3)cc2C1=O	-2.95%
C[C@@H]1CN([C@@H](C)CO)C(=O)Cc2cc(NS(=O)(=O)c3ccc(F)cc3)ccc2O[C@@H]1CN(C)S(=O)(=O)c1cccs1	4.79%
O=C(NO)c1cccc(C(=O)N/N=C/c2c(F)c(F)c(F)c(F)c2F)c1	-2.52%
C[C@@H]1CN([C@@H](C)CO)C(=O)c2cc(NS(=O)(=O)c3ccc(Cl)cc3)ccc2O[C@H]1CN(C)C(=O)Nc1ccc(C(F)(F)F)cc1	-4.38%
Cc1noc(C)c1NC(=O)Nc1ccc2c(c1)C(=O)N([C@H](C)CO)C[C@@H](C)[C@@H](CN(C)Cc1ccccc1)O2	2.87%
C[C@@H]1CN([C@H](C)CO)C(=O)Cc2cc(NC(=O)Nc3cccc4ccccc34)ccc2O[C@@H]1CN(C)Cc1ccc(C(F)(F)F)cc1	-18.8%
CC(C)NC(=O)Nc1ccc2c(c1)CC(=O)N([C@H](C)CO)C[C@@H](C)[C@H](CN(C)S(=O)(=O)c1ccccc1)O2	9.86%
C[C@@H]1CN([C@@H](C)CO)C(=O)c2cc(NS(=O)(=O)c3cccs3)ccc2O[C@@H]1CN(C)S(=O)(=O)c1ccc(F)cc1	-0.641%
COc1ccc(NC(=O)Nc2ccc3c(c2)C(=O)N([C@@H](C)CO)C[C@@H](C)[C@H](CN(C)Cc2ccc(Cl)c(Cl)c2)O3)cc1	-22.1%
CC(C)NC(=O)N(C)C[C@H]1Oc2c(NC(=O)C3CCCCC3)cccc2C(=O)N([C@@H](C)CO)C[C@H]1C	10.6%
C[C@@H]1CN([C@H](C)CO)C(=O)Cc2cc(NC(=O)C3CCCCC3)ccc2O[C@@H]1CN(C)Cc1ccc(C(F)(F)F)cc1	-23.1%
Cc1noc(C)c1NC(=O)Nc1cccc2c1O[C@@H](CN(C)CC1CCCCC1)[C@H](C)CN([C@@H](C)CO)C2=O	-7.27%

SMILES	protection from cytokine-induced ATP loss
C[C@H]1CN([C@@H](C)CO)C(=O)c2cccc(NC(=O)Nc3ccccc3)c2O[C@H]1CN(C)S(=O)(=O)c1ccc(Cl)cc1	-12.7%
C[C@@H]1CN([C@@H](C)CO)C(=O)c2cccc(NS(=O)(=O)c3ccc(Cl)cc3)c2O[C@@H]1CN(C)C(=O)Nc1ccccc1	0.662%
O=C(N/N=C/c1c[nH]c2ccccc12)c1ccccc1O	-18.7%
C[C@@H]1CN([C@@H](C)CO)C(=O)c2cccc(NC(=O)Nc3ccccc3)c2O[C@H]1CN(C)Cc1ccccc1	-11.7%
C[C@H]1CN([C@@H](C)CO)C(=O)c2cccc(NC(=O)Nc3ccc(F)cc3)c2O[C@H]1CN(C)S(=O)(=O)c1cn(C)cn1	5.6%
C[C@H]1CN([C@@H](C)CO)C(=O)c2cccc(NC(=O)Nc3ccc(C(F)(F)F)cc3)c2O[C@@H]1CN(C)Cc1ccccc1	-19.3%
COc1ccc(NC(=O)N(C)C[C@H]2Oc3ccc(N(C)C)cc3C(=O)N([C@H](C)CO)C[C@H]2C)cc1	1.38%
COc1ccc(NC(=O)Nc2cccc3c2O[C@H](CN(C)S(=O)(=O)c2ccc(F)cc2)[C@H](C)CN([C@H](C)CO)C3=O)cc1	-2.75%
COc1ccc(NC(=O)N(C)C[C@@H]2Oc3c(NS(=O)(=O)c4cn(C)cn4)cccc3C(=O)N([C@H](C)CO)C[C@@H]2C)cc1	-3.57%
C[C@@H]1CN([C@@H](C)CO)C(=O)c2cccc(NC(=O)C3CC3)c2O[C@@H]1CN(C)C	3.84%
C[C@H]1CN([C@@H](C)CO)C(=O)Cc2cc(NS(=O)(=O)c3cccs3)ccc2O[C@@H]1CN(C)S(=O)(=O)c1cn(C)cn1	6.75%
C[C@H]1CN([C@@H](C)CO)C(=O)c2cccc(NC(=O)C3CCCCC3)c2O[C@H]1CN(C)C(=O)NC1CCCCC1	6.52%
C[C@@H]1CN([C@H](C)CO)C(=O)c2cccc(NC(=O)Nc3ccc4c(c3)OCO4)c2O[C@@H]1CN(C)Cc1ccccc1	-9.92%
COc1ccc(NC(=O)N(C)C[C@H]2Oc3ccc(N(C)C)cc3C(=O)N([C@@H](C)CO)C[C@H]2C)cc1	3.7%
COc1ccc(NC(=O)N(C)C[C@H]2Oc3ccc(NC(=O)Cc4cn(C)c5ccccc45)cc3CC(=O)N([C@@H](C)CO)C[C@H]2C)cc1	13.3%
C[C@H](CO)N1C[C@H](C)[C@@H](CN(C)Cc2ccc(Cl)c(Cl)c2)Oc2ccc(NS(=O)(=O)c3ccccc3)cc2C1=O	-24.5%
COc1ccc(S(=O)(=O)Nc2ccc3c(c2)CC(=O)N([C@H](C)CO)C[C@@H](C)[C@@H](CN(C)C(=O)Nc2cccc4ccccc24)O3)cc1	0.838%
Cc1noc(C)c1NC(=O)N(C)C[C@@H]1Oc2c(NC(=O)C3CCCCC3)cccc2C(=O)N([C@H](C)CO)C[C@@H]1C	10.1%
COc1ccc(CN(C)C[C@H]2Oc3c(NS(=O)(=O)c4ccccc4)cccc3C(=O)N([C@@H](C)CO)C[C@H]2C)cc1	2.69%
